Article PMC3064429 (Bioorganic & medicinal chemistry, 2011)
Blank lines part the entries; values can stand above or below the compound they belong to.

Experiments:
σ1 receptor [1] = biological target: σ1 receptor (Cavia porcellus, UniProt Q60492); test: Competition binding assay at σ1 receptors with [3H]; design: species or system guinea pig
σ2 receptor [2] = biological target: T1, σ2 receptor (Cavia porcellus, UniProt H0V073); test: Competition binding assay at σ2 receptors with [3H]DTG / 500 nM; design: species or system guinea pig
T1 sequence (H0V073 1-176): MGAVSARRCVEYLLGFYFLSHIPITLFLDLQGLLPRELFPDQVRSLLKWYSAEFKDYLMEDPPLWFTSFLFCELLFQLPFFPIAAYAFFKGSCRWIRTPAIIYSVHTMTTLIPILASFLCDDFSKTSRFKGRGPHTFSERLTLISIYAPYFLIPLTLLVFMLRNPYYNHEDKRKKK

[3] = Compound stability in stock buffer for in vitro binding assays; format: physicochemical; conditions: for Purity by HPLC after 25 days in stock buffer: 10^-3 M in water with 1% EtOH and 0.1% or 2.5% AcOH; for State after 25 days in stock buffer: stock buffer 2.5% AcOH, 1% EtOH in water
Outline: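 Those prepared as HCl or oxalate salts were held instead in 0.1% AcOH with 1% EtOH. After 25 days in stock buffer, purity of each compound was analysed by analytical HPLC.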

σ2 receptor [4] = conditions: cited from earlier work
σ1 receptor [5] = conditions: cited from earlier work

Chain of σ1 receptor (Cavia porcellus, UniProt Q60492) (Q60492 whole entry): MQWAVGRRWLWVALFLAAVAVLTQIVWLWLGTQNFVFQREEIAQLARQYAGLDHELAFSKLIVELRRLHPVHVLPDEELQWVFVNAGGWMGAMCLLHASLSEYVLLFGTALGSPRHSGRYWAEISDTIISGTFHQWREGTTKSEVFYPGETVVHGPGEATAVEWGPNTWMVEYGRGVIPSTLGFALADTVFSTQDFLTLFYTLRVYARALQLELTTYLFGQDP

Compound: 5-bromo-N-(4-(7,8-dimethoxy-2,3,4,5-tetrahydro-1H-benzo[b]azepin-1-yl)butyl)-2,3-dimethoxybenzamide [Compound 7]
- Poorer σ1 affinity relative to 6 (σ1 receptor [1]; 7 (7R-1) vs. 6 (7R-2)): 20%
- Ki (σ1 receptor [1]; read-out: Ki (nM) σ1, [3H](+)-PTZ, guinea pig brain membranes, mean ± SEM, n = 4): 2560 ± 175 nM
- Poorer σ2 affinity relative to 6 (σ2 receptor [2]; 7 (7R-1) vs. 6 (7R-2)): ~30 times
- Selectivity Ki σ1 / Ki σ2 (σ2 receptor [2]; ratio of Ki values): 0.29
- Purity by HPLC after 25 days in stock buffer [3]: exceeded 95%

- Purity by HPLC after 25 days in stock buffer [3]: exceeded 95%
Compound: 5-bromo-N-(4-((3,4-dimethoxyphenethyl)(methyl)amino)butyl)-2,3-dimethoxybenzamide [Compound 9]

Compound: COc1cc2c(cc1OC)CN(CCCCNC(=O)c1cc(Br)cc(OC)c1OC)CC2 [Compound 1]
- Ki (σ2 receptor [4]; read-out: Ki (nM) σ2): 8.2 nM

Compound: COc1ccc(CCNCCCCNC(=O)c2cc(Br)cc(OC)c2OC)cc1OC [Compound 2]
- Change in σ1 affinity relative to 1 (σ1 receptor [5]): no change
- Decrease in σ2 affinity relative to 1 (σ2 receptor [4]; relative to 1): 1700 fold

Compound: COc1cc2c(cc1OC)CN(CCCCNC(=O)c1cc(Br)cc(OC)c1OC)C2 [Compound 3, 5-bromo-N-(4-(5,6-dimethoxyisoindolin-2-yl)butyl)-2,3-dimethoxybenzamide]
- Decrease in σ1 affinity relative to 1 (σ1 receptor [1]; relative to 1): approximately 50%
- Improvement of σ2 affinity over that of 1 (σ2 receptor [2]; relative to 1): 70%
- Purity by HPLC after 25 days in stock buffer [3]: exceeded 95%

- Poorest σ1 affinity by a factor compared to 6 and 7 (σ1 receptor [1]; compared to 6 (7R-2) and 7 (7R-1)): 2
- Purity by HPLC after 25 days in stock buffer [3]: exceeded 95%
Compound: COc1cc2c(cc1OC)CCN(CCCCNC(=O)c1cc(Br)cc(OC)c1OC)CC2 [Compound 4, 5-bromo-N-(4-(7,8-dimethoxy-4,5-dihydro-1H-benzo[d]azepin-3(2H)-yl)butyl)-2,3-dimethoxybenzamide]

- Poorer σ1 affinity, 3 vs. 5 (σ1 receptor [1]; 3 (5R-2) vs. 5 (5R-1)): 3 times
- State after 25 days in stock buffer [3]: totally decomposed
Compound: COc1cc2c(cc1OC)N(CCCCNC(=O)c1cc(Br)cc(OC)c1OC)CC2 [Compound 5, 5-bromo-N-(4-(5,6-dimethoxyindolin-1-yl)butyl)-2,3-dimethoxybenzamide]

- Purity by HPLC after 25 days in stock buffer [3]: exceeded 95%
Compound: COc1cc2c(cc1OC)CN(CCCCNC(=O)c1cc(Br)cc(OC)c1OC)CCC2 [Compound 6, 5-bromo-N-(4-(7,8-dimethoxy-4,5-dihydro-1H-benzo[c]azepin-2(3H)-yl)butyl)-2,3-dimethoxybenzamide]

- σ1 affinity decreased by a factor, relative to 1 (σ1 receptor [1]; relative to 1 (Mach Lead)): 5
- σ2 affinity relative to 1 (in words) (σ2 receptor [2]; relative to 1 (Mach Lead)): totally ablated
- State after 25 days in stock buffer [3]: totally decomposed
Compound: COc1cc2c(cc1OC)N(CCCCNC(=O)c1cc(Br)cc(OC)c1OC)CCC2 [Compound 8, 5-bromo-N-(4-(6,7-dimethoxy-3,4-dihydroquinolin-1(2H)-yl)butyl)-2,3-dimethoxybenzamide]
